# Source: ChEMBL document CHEMBL3414473
# Activity calls are given as the source filed them. The calls are words filed in the database; no cut-off is given here.
# Tests used:
# [1] = test system: LNCaP; assay: Induction of Akt-PHLPP1 complex to human LNCAP cell membrane after 24 hrs by immunofluorescence staining analysis; format: functional, cell-based
# [2] = molecular target: T1, PH domain leucine-rich repeat-containing protein phosphatase 1 (Homo sapiens, UniProt O60346); assay: Inhibition of PHLPP1-mediated reduction in phosphorylation of MDM2 in human PC3 cells after 24 hrs by Western blot analysis; format: cell-based; conditions: PC-3
# In short: (§1)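 LNCaP or PC-3 cells treated at various concentrations for 24 h in serum-free medium. Lysed in SDS buffer (50 mM Tris pH 8, 10 mM EDTA, 1% SDS, protease inhibitors); equal protein run on SDS-PAGE and transferred to nitrocellulose. Primary antibodies 1:1000 overnight at 4 °C, HRP secondary 1:2000; detected by ECL.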
# [3] = test system: LNCaP; assay: Induction of Akt localization to human LNCAP cell membrane at 5 uM after 24 hrs by immunofluorescence staining analysis; format: functional, cell-based
# In short: (§2)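 LNCaP cells on poly-L-lysine-coated surfaces, treated in serum-free medium for 24 h. Fixed in 4% formaldehyde, permeabilized with 0.1% Triton X-100, blocked in 1% FBS, primary antibody (1:300) overnight, then Alexa Fluor secondary 2 h; DAPI nuclei; confocal imaging with cross-sectional fluorescence intensity analysis.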
# [4] = molecular target: T2, Scaffold protein ILK (Homo sapiens, UniProt Q13418); assay: Binding affinity to GST-tagged PH domain of ILK (unknown origin) by surface Plasmon resonance spectroscopy
# T2 sequence (Q13418 whole entry): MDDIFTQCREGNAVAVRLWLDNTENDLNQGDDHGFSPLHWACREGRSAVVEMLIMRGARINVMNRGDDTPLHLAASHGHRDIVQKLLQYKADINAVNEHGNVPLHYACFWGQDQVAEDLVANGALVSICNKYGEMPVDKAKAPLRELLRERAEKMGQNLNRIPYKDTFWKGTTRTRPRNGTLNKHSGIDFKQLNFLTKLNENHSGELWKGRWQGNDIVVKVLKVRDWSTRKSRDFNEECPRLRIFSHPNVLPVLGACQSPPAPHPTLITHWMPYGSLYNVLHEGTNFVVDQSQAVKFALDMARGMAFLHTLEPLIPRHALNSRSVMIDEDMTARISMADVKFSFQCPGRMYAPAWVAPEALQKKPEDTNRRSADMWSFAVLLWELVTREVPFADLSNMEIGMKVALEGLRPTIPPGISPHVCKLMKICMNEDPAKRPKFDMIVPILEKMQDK
# In short: (§3)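 SPR: GST-tagged PH domain fusion protein immobilized on CM5 chip by amine coupling to about 17000 RU. Analyte injected at 1–20 µM at 30 µL/min; DMSO in samples and running buffer ≤1% (v/v). Kd obtained from sensorgram fitting.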
# [5] = test system: LNCaP; assay: Induction of PHLPP1 localization to human LNCAP cell membrane after 24 hrs by immunofluorescence staining analysis; format: functional, cell-based; in short: as §2
# [6] = molecular target: T1, PH domain leucine-rich repeat-containing protein phosphatase 1; assay: Binding affinity to GST-tagged PH domain of PHLPP1 (unknown origin) by surface Plasmon resonance spectroscopy; in short: as §3
# [7] = test system: PC-3; assay: In vivo antitumor efficacy in human PC3 cells xenografted athymic nude mouse assessed as decrease in phosphorylation of MDM2 in tumor at 100 mg/kg, po for 21 days relative to vehicle treated control; format: functional, organism-based; parameters: dose 100 mg/kg
# In short: (§4)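 Athymic nude mice given PC-3 cells sc (1 × 10⁶ per mouse); at about 50 mm³, randomized (n = 7) and dosed once daily for 21 days either ip at 50 mg/kg (vehicle saline/PEG400/DMSO/Tween 80, 65:20:10:5) or by oral gavage at 100 mg/kg (vehicle 0.5% methylcellulose/0.1% Tween 80 in water). Tumor volume measured weekly by calipers (width² × length × 0.52); phospho-proteins checked by Western blotting of tumor lysates.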
# [8] = molecular target: T1, PH domain leucine-rich repeat-containing protein phosphatase 1; assay: Inhibition of PHLPP1-mediated reduction in phosphorylation of IKK in human PC3 cells after 24 hrs by Western blot analysis; format: cell-based; conditions: PC-3; in short: as §1
# [9] = test system: PC-3; assay: In vivo antitumor efficacy in human PC3 cells xenografted athymic nude mouse assessed as inhibition of tumor growth at 100 mg/kg, po for 21 days relative to vehicle treated control; format: functional, organism-based; parameters: dose 100 mg/kg; in short: as §4
# [10] = test system: LNCaP; assay: Antiproliferative activity against human LNCAP cells assessed as suppression of cell viability after 24 hrs by MTT assay; format: functional, cell-based
# In short: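 LNCaP cells seeded at 5000/well on poly-L-lysine-coated plates in 10% FBS; 24 h later exposed to agents in serum-free medium for 24 h. Viability expressed as percent of vehicle control; IC50 derived.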
# [11] = molecular target: T1, PH domain leucine-rich repeat-containing protein phosphatase 1; assay: Inhibition of PHLPP1-mediated reduction in phosphorylation of Akt at Ser473 in human PC3 cells after 24 hrs by Western blot analysis; format: cell-based; conditions: PC-3; in short: as §1
# [12] = molecular target: T1, PH domain leucine-rich repeat-containing protein phosphatase 1; assay: Inhibition of PHLPP1-mediated reduction in phosphorylation of Akt at Ser473 in human LNCAP cells after 24 hrs by Western blot analysis; format: cell-based; in short: as §1
# [13] = molecular target: T1, PH domain leucine-rich repeat-containing protein phosphatase 1; assay: Inhibition of PHLPP1-mediated reduction in phosphorylation of MDM2 in human LNCAP cells after 24 hrs by Western blot analysis; format: cell-based; in short: as §1
# [14] = test system: PC-3; assay: Antiproliferative activity against human PTEN-negative PC3 cells assessed as suppression of cell viability after 24 hrs by MTT assay in serum free medium; format: functional, cell-based
# [15] = test system: PC-3; assay: In vivo antitumor efficacy in human PC3 cells xenografted athymic nude mouse assessed as decrease in phosphorylation of IKK in tumor at 100 mg/kg, po for 21 days relative to vehicle treated control; format: functional, organism-based; parameters: dose 100 mg/kg; in short: as §4
# [16] = molecular target: T1, PH domain leucine-rich repeat-containing protein phosphatase 1; assay: Inhibition of PHLPP1-mediated reduction in phosphorylation of IKK in human LNCAP cells after 24 hrs by Western blot analysis; format: cell-based; in short: as §1
# [17] = test system: PC-3; assay: In vivo antitumor efficacy in human PC3 cells xenografted athymic nude mouse assessed as decrease in phosphorylation of Akt at Thr308 in tumor at 100 mg/kg, po for 21 days relative to vehicle treated control; format: functional, organism-based; parameters: dose 100 mg/kg; in short: as §4
# [18] = molecular target: RAC-alpha serine/threonine-protein kinase (Homo sapiens, UniProt P31749); assay: Binding affinity to GST-tagged PH domain of AKT (unknown origin) by surface Plasmon resonance spectroscopy; in short: as §3
# [19] = molecular target: T1, PH domain leucine-rich repeat-containing protein phosphatase 1; assay: Inhibition of PHLPP1-mediated reduction in phosphorylation of Akt at Thr308 in human LNCAP cells after 24 hrs by Western blot analysis; format: cell-based; in short: as §1
# [20] = test system: PC-3; assay: In vivo antitumor efficacy in human PC3 cells xenografted athymic nude mouse assessed as decrease in phosphorylation of IKK in tumor at 50 mg/kg, ip for 21 days relative to vehicle treated control; format: functional, organism-based; parameters: dose 50 mg/kg; in short: as §4
# [21] = test system: LNCaP; assay: Induction of PHLPP1 localization to human LNCAP cell membrane at 5 uM after 24 hrs by immunofluorescence staining analysis; format: functional, cell-based; in short: as §2
# [22] = molecular target: T1, PH domain leucine-rich repeat-containing protein phosphatase 1; conditions: LNCaP, 2.5 to 25 uM
# [23] = test system: LNCaP; assay: Induction of Akt localization to human LNCAP cell membrane after 24 hrs by immunofluorescence staining analysis; format: functional, cell-based; in short: as §2
# [24] = test system: PC-3; assay: In vivo antitumor efficacy in human PC3 cells xenografted athymic nude mouse assessed as decrease in phosphorylation of MDM2 in tumor at 50 mg/kg, ip for 21 days relative to vehicle treated control; format: functional, organism-based; parameters: dose 50 mg/kg; in short: as §4
# [25] = test system: LNCaP; assay: Induction of ILK localization to human LNCAP cell membrane at 5 uM after 24 hrs by immunofluorescence staining analysis; format: functional, cell-based; in short: as §2
# T1 sequence (O60346 whole entry, the tested form may be a part): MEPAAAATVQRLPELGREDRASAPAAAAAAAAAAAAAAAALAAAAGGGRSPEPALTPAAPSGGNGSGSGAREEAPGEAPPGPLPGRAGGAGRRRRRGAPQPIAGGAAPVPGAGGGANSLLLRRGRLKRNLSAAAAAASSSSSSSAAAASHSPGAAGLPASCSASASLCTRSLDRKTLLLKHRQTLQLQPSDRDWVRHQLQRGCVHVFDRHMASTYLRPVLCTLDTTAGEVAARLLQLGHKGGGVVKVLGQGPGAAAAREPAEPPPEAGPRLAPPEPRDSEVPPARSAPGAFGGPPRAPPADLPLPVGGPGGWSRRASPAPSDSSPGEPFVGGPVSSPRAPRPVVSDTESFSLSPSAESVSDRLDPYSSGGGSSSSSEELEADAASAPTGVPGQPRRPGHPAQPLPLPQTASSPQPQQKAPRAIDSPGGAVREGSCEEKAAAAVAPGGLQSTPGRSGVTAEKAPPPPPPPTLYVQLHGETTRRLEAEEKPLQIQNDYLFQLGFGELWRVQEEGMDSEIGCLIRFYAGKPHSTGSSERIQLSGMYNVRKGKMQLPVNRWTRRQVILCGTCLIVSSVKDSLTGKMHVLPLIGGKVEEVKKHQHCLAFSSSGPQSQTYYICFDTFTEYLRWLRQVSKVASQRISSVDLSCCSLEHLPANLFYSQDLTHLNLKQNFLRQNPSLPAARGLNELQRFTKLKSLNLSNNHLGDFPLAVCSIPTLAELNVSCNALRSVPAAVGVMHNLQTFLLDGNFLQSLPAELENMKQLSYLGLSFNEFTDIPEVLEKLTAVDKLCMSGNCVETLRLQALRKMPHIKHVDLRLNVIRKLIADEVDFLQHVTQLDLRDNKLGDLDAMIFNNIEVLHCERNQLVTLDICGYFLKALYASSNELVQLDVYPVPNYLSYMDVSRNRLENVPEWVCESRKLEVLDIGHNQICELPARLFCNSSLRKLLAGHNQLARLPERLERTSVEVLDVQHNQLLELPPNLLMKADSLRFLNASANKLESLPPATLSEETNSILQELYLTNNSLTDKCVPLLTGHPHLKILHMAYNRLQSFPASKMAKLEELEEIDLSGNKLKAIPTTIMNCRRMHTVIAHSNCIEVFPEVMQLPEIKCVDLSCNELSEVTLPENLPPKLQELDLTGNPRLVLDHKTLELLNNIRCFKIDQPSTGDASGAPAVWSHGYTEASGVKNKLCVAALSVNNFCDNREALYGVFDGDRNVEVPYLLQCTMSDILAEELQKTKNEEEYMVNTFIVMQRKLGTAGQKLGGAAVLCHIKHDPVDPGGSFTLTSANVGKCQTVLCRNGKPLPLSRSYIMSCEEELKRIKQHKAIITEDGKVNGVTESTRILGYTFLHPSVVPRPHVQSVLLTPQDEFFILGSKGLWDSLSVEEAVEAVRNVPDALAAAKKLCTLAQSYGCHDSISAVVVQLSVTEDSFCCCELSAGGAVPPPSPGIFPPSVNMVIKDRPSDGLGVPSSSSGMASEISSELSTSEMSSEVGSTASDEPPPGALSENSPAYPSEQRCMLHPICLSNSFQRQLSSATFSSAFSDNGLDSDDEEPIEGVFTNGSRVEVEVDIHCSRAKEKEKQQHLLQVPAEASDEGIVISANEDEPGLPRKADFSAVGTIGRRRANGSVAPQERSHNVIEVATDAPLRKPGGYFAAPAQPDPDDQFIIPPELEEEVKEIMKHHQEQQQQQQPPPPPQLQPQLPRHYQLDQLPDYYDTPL
# Chain of RAC-alpha serine/threonine-protein kinase (P31749 whole entry, the tested form may be a part): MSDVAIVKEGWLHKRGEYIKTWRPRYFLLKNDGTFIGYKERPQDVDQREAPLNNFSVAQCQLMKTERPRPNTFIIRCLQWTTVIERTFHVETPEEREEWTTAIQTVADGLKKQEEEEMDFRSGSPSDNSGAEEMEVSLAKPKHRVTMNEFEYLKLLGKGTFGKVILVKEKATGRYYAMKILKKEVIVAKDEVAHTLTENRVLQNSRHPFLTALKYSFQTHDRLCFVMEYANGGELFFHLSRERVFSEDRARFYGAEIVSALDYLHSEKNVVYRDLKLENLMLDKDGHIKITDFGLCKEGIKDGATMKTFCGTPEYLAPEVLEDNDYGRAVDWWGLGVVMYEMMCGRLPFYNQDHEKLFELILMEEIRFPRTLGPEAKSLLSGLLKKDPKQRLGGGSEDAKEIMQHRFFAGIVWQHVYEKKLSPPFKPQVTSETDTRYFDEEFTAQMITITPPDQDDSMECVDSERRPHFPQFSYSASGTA
smiles,measurement,setting,value
Cc1c(S(N)(=O)=O)cc2c(c1C)OC(C)(CCCC(C)C)CC2 (stereo not given),Activity,[1],Dose-dependent effect
same,inhibition,[2],Dose-dependent effect
same,Activity,[3],Active
same,Kd,[4],6200 nM
same,Activity,[5],Dose-dependent effect
same,Kd,[6],720 nM
same,Activity,[7],Active
same,inhibition,[8],Dose-dependent effect
same,Activity,[9],Active
same,IC50,[10],3000 nM
same,inhibition,[11],Dose-dependent effect
same,inhibition,[12],Dose-dependent effect
same,inhibition,[13],Dose-dependent effect
same,Activity,[14],Active
same,Activity,[15],Active
same,inhibition,[16],Dose-dependent effect
same,inhibition,[17],inactive
same,Kd,[18],200 nM
same,inhibition,[19],inactive
same,inhibition,[20],Active
same,Activity,[21],Active
same,inhibition,[22],Active
same,Activity,[23],Dose-dependent effect
same,inhibition,[24],Active
same,Activity,[25],inactive
